Assay results published in ChEMBL document CHEMBL1123879, “Synthesis and antiarrhythmic activity of novel 3-alkyl-1-[omega-[4-[(alkylsulfonyl)amino]phenyl]-omega- hydroxyalkyl]-1H-imidazolium salts and related compounds” (J Med Chem, 1987).

Key:
[1] = species: Canis familiaris; experiment: (§1) Concentration that causes 20% increase in functional refractory period (FRP) was determined on isolated canine ventricular muscle fibers; parameters: species or system Canis lupus familiaris, Muscle tissue
Outline: (§2)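 Canine right ventricular papillary muscle strips superfused with O2/CO2-gassed saline at 36 ± 0.5 °C. Bipolar electrogram recording. Stimulated at 4× diastolic threshold (2 ms pulses), equilibrated 60 min. FRP measured at 1000 ms cycle length by S2 after every tenth S1 at shortening intervals. Cumulative concentrations; one compound per strip, with vehicle controls. Readout is concentration giving a 20% FRP change, or maximal change; log mean with 90% CI when n > 2.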

[2] = species: Canis familiaris; experiment: (§3) Concentration that causes 20% increase in ADP95 (action potential duration at 95% repolarization) was determined on isolated canine cardiac Purkinje fibers; assay type: functional, Canis lupus familiaris, Purkinje fiber
Outline: (§4)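 Canine cardiac Purkinje fibres in gassed physiological saline (95% O2–5% CO2, pH 7.35–7.40) at 36 ± 0.5 °C. Paced at 1.0 Hz with 2 ms pulses at twice diastolic threshold. Intracellular microelectrode recording after up to 1 h of stabilisation; 30 min exposure per concentration; one compound per fibre, with vehicle controls. Readout is concentration giving a 20% change in APD95, or maximal APD95 change; log mean with 90% CI when n > 2.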

[3] = species: Canis familiaris; experiment: Maximum observed change in ADP95 from control value was determined in isolated canine cardiac uM; assay type: functional, Canis lupus familiaris; outline: as §4
[4] = species: Canis familiaris; experiment: Maximum observed change in FRP from control was determined in isolated canine ventricular muscle fibers at a concentration of 100 uM; assay type: functional, Canis lupus familiaris, Muscle tissue; outline: as §2
[5] = system: Canis familiaris; experiment: In vivo intraduodenal activity in mongrel dogs was assessed by % change in heart rate (10 mg/kg administered intradermally); assay type: functional, Canis lupus familiaris; conditions: in the assay text read “intraduodenally” for “intradermally”
Outline: (§5)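 Healthy dogs (8–20 kg) of either sex, pentobarbital 30 mg/kg iv, ventilated, temperature held at 36 ± 0.5 °C. Compound given intraduodenally as suspension in 0.5% tragacanth. HR, BP and FRP measured at 45 min postdose; second dose if FRP/conduction change below 12%. Active dose means FRP change ≥ 12%; HR and BP given as % change, mean ± SEM.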

[6] = system: Canis familiaris; experiment: In vivo intraduodenal activity in mongrel dogs was assessed by % change in blood pressure (10 mg/kg administered intradermally); assay type: functional, Canis lupus familiaris, Artery; conditions: in the assay text read “intraduodenally” for “intradermally”; outline: as §5
[7] = species: Canis familiaris; experiment: as §1; conditions: Canis lupus familiaris; Muscle tissue; outline: as §2
[8] = system: Canis familiaris; experiment: In vivo antiarrhythmic efficacy in a PES model of mongrel dog expressed as percent change in blood pressure at iv dose range of 0.1-30 mg/kg.; assay type: functional, Canis lupus familiaris
Outline: (§6)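 Mongrel dogs (8–17 kg) with two-stage LAD occlusion 24 h earlier, anesthetized with thiopental 15 mg/kg and ventilated; open chest. PES induces SVT/VF; two control arrhythmias 30 min apart. Compound given as 10-min iv infusion, PES repeated 20 min later, dose escalated while still inducible; noninducibility counts as effective. HR and BP reported as % change at effective dose, mean ± SEM.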

[9] = system: Canis familiaris; experiment: In vivo intraduodenal activity in mongrel dogs was assessed by percent change in blood pressure at active dose of 10 mg/kg, administered intradermally; assay type: functional, Canis lupus familiaris, Artery; conditions: in the assay text read “intraduodenally” for “intradermally”; outline: as §5
[10] = species: Canis familiaris; experiment: Concentration that causes 20% increase in ADP95 (action potential duration at 95% repolarization) was determined on isolated canine cardiac Purkinje fibers;range is 11.2-18.6; assay type: functional, Canis lupus familiaris, Purkinje fiber; outline: as §4
[11] = system: Canis familiaris; experiment: In vivo antiarrhythmic efficacy in a programmed electrical stimulation (PES) model of mongrel dogs reported as number of animals effective at dose range of 0.1-30 mg/kg.; assay type: functional, Canis lupus familiaris, Heart; outline: as §6
[12] = system: Canis familiaris; experiment: In vivo intraduodenal activity in mongrel dogs was assessed by percent change in heart rate at active dose of 10 mg/kg, administered intradermally; assay type: functional, Canis lupus familiaris; conditions: in the assay text read “intraduodenally” for “intradermally”; outline: as §5
[13] = species: Canis familiaris; experiment: Concentration that causes 20% increase in functional refractory period (FRP) was determined on isolated canine ventricular muscle fibers;range is 3.7-162; parameters: species or system Canis lupus familiaris, Muscle tissue; outline: as §2
[14] = system: Canis familiaris; experiment: In vivo antiarrhythmic efficacy in a PES model of mongrel dog expressed as percent change in heart rate at iv dose range of 0.1-30 mg/kg.; assay type: functional, Canis lupus familiaris; outline: as §6
[15] = system: Canis familiaris; experiment: In vivo antiarrhythmic efficacy in a programmed electrical stimulation (PES) model of mongrel dogs expressed as minimum effect dose (iv) at iv dose range of 0.1-30 mg/kg.; assay type: functional, Canis lupus familiaris, Heart; outline: as §6
[16] = species: Canis familiaris; experiment: as §3; assay type: functional; conditions: Canis lupus familiaris; Purkinje fiber; outline: as §4
[17] = species: Canis familiaris; experiment: Concentration that causes 20% increase in ADP95 (action potential duration at 95% repolarization) was determined on isolated canine cardiac Purkinje fibers at a concentration range 0.01-10 uM; assay type: functional, Canis lupus familiaris, Purkinje fiber; outline: as §4
[18] = system: Canis familiaris; experiment: In vivo antiarrhythmic efficacy in a programmed electrical stimulation (PES) model of mongrel dogs reported as number of animals effective at dose range of 0.3-10 mg/kg.; assay type: functional, Canis lupus familiaris, Heart; outline: as §6
[19] = system: Canis familiaris; experiment: In vivo antiarrhythmic efficacy in a programmed electrical stimulation (PES) model of mongrel dogs expressed as percent change in heart rate at iv dose range of 0.3-10 mg/kg.; assay type: functional, Canis lupus familiaris; outline: as §6
[20] = system: Canis familiaris; experiment: In vivo antiarrhythmic efficacy in a programmed electrical stimulation (PES) model of mongrel dogs expressed as percent change in blood pressure at iv dose range of 0.3-10 mg/kg.; assay type: functional, Canis lupus familiaris; outline: as §6
[21] = biological target: Adrenergic receptor beta (Canis familiaris); experiment: Concentration effective against displacing [3H]dihydroalprenolol from beta adrenergic receptor from canine ventricular tissue
[22] = system: Canis familiaris; experiment: In vivo antiarrhythmic efficacy in a programmed electrical stimulation (PES) model of mongrel dogs expressed as minimum effect dose (iv) at iv dose range of 0.3-10 mg/kg.; assay type: functional, Canis lupus familiaris, Heart; outline: as §6

Structure (SMILES)	Activity [1] [µM]	Activity [2] [µM]	Max delta APD95 [3] [%]	Max delta FRP [4] [%]	further results
C[n+]1ccn(CCC(=O)c2ccc(NS(C)(=O)=O)cc2)c1.[Cl-]	17.8	38.3	26	29	Heart rate [5]: -2%; Blood pressure [6]: 6%
C[n+]1ccn(CC(=O)c2ccccc2)c1.[Br-]	–	69	–	–	Activity [7]: Not recorded; Max delta FRP ([4]; Canis lupus familiaris, Muscle tissue): Minimal effects
C[n+]1ccn(C[C@H](O)c2ccc(NS(C)(=O)=O)cc2)c1.[Cl-]	14	0.3	58	25	–
CCS(=O)(=O)Nc1ccc(C(O)Cn2cc[n+](C)c2)cc1.[Cl-] (stereo unspecified)	14.5	30	27	27	–
CC[n+]1ccn(CC(=O)c2ccc(NS(C)(=O)=O)cc2)c1.[Cl-]	28.2	49.4	26	26	–
CC(C)NCC(O)c1ccc(NS(C)(=O)=O)cc1.Cl (stereo unspecified) [SOTALOL HYDROCHLORIDE]	–	–	48	23	Change [8]: -23%; Change [9]: 8%; Activity [10]: 14.4 µM; No. of animals [11]: 3; Change [12]: -11%; Activity [13]: 24.7 µM; Change [14]: -23%; Mean effective dose [15]: 1.4
C[n+]1ccn(CCCc2ccc(NS(C)(=O)=O)cc2)c1.O=P([O-])(O)O	–	7.2	47	13	Activity [7]: Not recorded
CCS(=O)(=O)Nc1ccc(C(=O)Cn2cc[n+](C)c2)cc1.[Cl-]	40	29	33	26	–
C[n+]1ccn(CCC(O)c2ccc(NS(C)(=O)=O)cc2)c1.[Cl-] (stereo unspecified)	100	–	–	20	Max delta APD95 ([3]; Canis lupus familiaris): Minimal effects; Activity [16]: Not recorded
CCCCCCC[n+]1ccn(CC(=O)c2ccc(NS(C)(=O)=O)cc2)c1.[Br-]	–	–	21	14	Activity [7]: Not recorded; Activity [17]: 9 µM
C[n+]1ccn(C[C@@H](O)c2ccc(NS(C)(=O)=O)cc2)c1.[Cl-]	7.5	0.7	74	31	–
C[n+]1ccn(CC(O)c2ccc(NS(C)(=O)=O)cc2)c1 (stereo unspecified)	8.7	0.6	55	24	–
C[n+]1ccn(CC(O)c2ccc(NS(C)(=O)=O)cc2)c1.[Cl-] (stereo unspecified)	5.9	1.6	50	31	No. effective [18]: 2; Heart rate [19]: -23%; Blood pressure [20]: 0%; IC50 [21]: 2350 µM; Heart rate [5]: -10%; Blood pressure [6]: 5%; Min effective dose [22]: 6.5
